# Source: PMC3195516 (Synthesis, 2010)
# Like-named read-outs stand apart in the source and are kept apart here.
# Tests used:
# [1] = test system: L1210 cells; experiment: L1210 cell growth inhibition; type: cell-based, Murine
# Summary of the method: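 L1210 cells were kept in logarithmic-phase suspension in RPMI-1640 with 10% fetal bovine serum, 2% HEPES-MOPS buffer, 1 mM L-glutamine and 1 mM aminoguanidine at 37 °C under 5% CO₂. Cultures at 0.5–1.0 × 10⁵ cells/mL were treated, reseeded and incubated, then counted. IC50 is the concentration that reduces growth to 50% of control after the set exposure.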
# [2] = test system: L1210 cells; details: cultured L1210 cells; cited from earlier work
# [3] = Mus musculus, L1210, 48 h, read-out: IC50 (µM) 48 h
# [4] = Mus musculus, L1210, 96 h, read-out: IC50 (µM) 96 h
# [5] = read-out: IC50 (µM) 48 h, L1210 cells, 48 h exposure
# [6] = read-out: IC50 (µM) 96 h, L1210 cells, 96 h exposure
"IC50 [1, 3]","IC50 [1, 4]","IC50 [1, 5]","IC50 [1, 6]",Compound,intracellular concentration of compound [2]
19 µM,20 µM,,,"C[C@]1(C(=O)O)CSC(c2ccc(O)cc2O)=N1 [(S)-4′-(HO)-DADFT (6), (S)-2-(2,4-dihydroxyphenyl)-4,5-dihydro-4-methyl-4-thiazolecarboxylic acid]",
,,20 µM,2 µM,"CCNCCCNCCCNCCCNCC [DENSPM (1), reference compound]",
46 µM,55 µM,,,"Cc1c(O)c(=O)ccn1C [L1 (2), 1,2-dimethyl-3-hydroxypyridin-4-one, reference compound]",~ 1 µM
0.2 µM,0.2 µM,,,"Cc1c(O)c(=O)ccn1CCCNCCCCNCCCN [L1-SPM-conjugate (3), 1-(12-amino-4,9-diazadodecyl)-2-methyl-3-hydroxy-4(1H)-pyridinone]",390 µM
40 µM,40 µM,,,"C[C@]1(C(=O)O)CSC(c2ccc(OCCCCNCCCNCCCN)cc2O)=N1 [NSPD-(S)-4′-(HO)-DADFT (4), (S)-4,5-dihydro-2-[2-hydroxy-4-(12-amino-5,9-diazadodecyloxy)phenyl]-4-methyl-4-thiazolecarboxylic acid]",
,,1.8 µM,2.1 µM,"CCOC(=O)[C@@]1(C)CSC(c2ccc(OC(=O)c3ccc(CNCCCNCCCN)cc3)cc2O)=N1 [NSPDBn-(S)-4′-(HO)-DADFT-EE (7), ethyl (S)-4,5-dihydro-2-[2-hydroxy-4-[4-(9-amino-2,6-diazanonyl)benzoyloxy]]-4-methyl-4-thiazolecarboxylate]",
